Assay results as given in ChEMBL document CHEMBL1143934, “Design and synthesis of biologically active analogues of vitamin K2: evaluation of their biological activities with cultured human cell lines” (Bioorg Med Chem, 2008).

How the values were obtained:
MG-63 = assay: Induction of apoptosis against human MG63 cells after 72 hrs; type: functional, cell-based
How it was run: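 MG-63 osteosarcoma cells, double thymidine block (2.5 mM, 12 h each) for S-phase synchronization. Treated 3 days at 10^-5 and 10^-6 M in DMEM. Permeabilized with 0.2% Triton X plus RNase, 37 °C for 1 h. Stained with propidium iodide 50 µg/mL, 4 °C for 20 min. DNA content by flow cytometry, 488 nm. Mean ± SD of three independent experiments.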

[1] = tested on: Vitamin K-dependent gamma-carboxylase (Mus musculus); assay: Ratio of Vmax to Km assessed as 14CO2 incorporation for 30 mins
[2] = substrate: CC(C)=CCC/C(C)=C/CC/C(C)=C/CC/C(C)=C/CC1=C(C)C(=O)c2ccccc2C1=O; assay: (§1) Activity for gamma-glutamylcarboxylase assessed as 14CO2 incorporation
How it was run: (§2)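 Mouse liver microsomal γ-glutamylcarboxylase. Reduced (hydroquinone) vitamin K as cofactor, 8 concentrations. Fixed enzyme level with 3.6 mM FLEEL substrate. Buffer: 16 µM ProFIX19 propeptide, 1.4 mM NaH14CO3, 25 mM MOPS pH 7.0, 500 mM NaCl, 0.16% phosphatidylcholine, 0.16% CHAPS, 8 mM DTT, 0.8 M ammonium sulfate. 14CO2 incorporated into peptide over 30 min counted by scintillation. Km and Vmax from initial rates by double-reciprocal plot.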

[3] = substrate: CC1=C(C/C=C(\C)CC/C=C(\C)CC/C=C(\C)CC/C=C(\C)CO)C(=O)c2ccccc2C1=O; assay: as §1; how it was run: as §2
[4] = substrate: CC(C)=CCC/C(C)=C/CC/C(C)=C/CC/C(C)=C/CC1=C(C)C(=O)c2ccccc2C1=O; assay: (§3) Activity for gamma-glutamylcarboxylase assessed as 14CO2 incorporation for 30 mins; how it was run: as §2
[5] = substrate: CC1=C(C/C=C(\C)CC/C=C(\C)CC/C=C(\C)CC/C=C(\C)CO)C(=O)c2ccccc2C1=O; assay: as §3; how it was run: as §2

Row | Molecule | Activity (MG-63) | further results
1 | CC1=C(C/C=C(\C)CC/C=C(\C)C=O)C(=O)c2ccccc2C1=O | Dose-dependent effect | 
2 | CC(C)=CCC/C(C)=C/CC1=C(C)C(=O)c2ccccc2C1=O | Dose-dependent effect | 
3 | CC(C)=CCC/C(C)=C/CC/C(C)=C/CC/C(C)=C/CC1=C(C)C(=O)c2ccccc2C1=O | Dose-dependent effect | 
4 | CC(C)=CCC/C(C)=C/CC/C(C)=C/CC1=C(C)C(=O)c2ccccc2C1=O | Dose-dependent effect | 
5 | CC1=C(C/C=C(\C)CC/C=C(\C)CC/C=C(\C)CO)C(=O)c2ccccc2C1=O | Dose-dependent effect | 
6 | CC1=C(C/C=C(\C)CC/C=C(\C)CC/C=C(\C)C=O)C(=O)c2ccccc2C1=O | Dose-dependent effect | 
7 | CC1=C(C/C=C(\C)CC/C=C(\C)CC/C=C(\C)CC/C=C(\C)CO)C(=O)c2ccccc2C1=O | Dose-dependent effect | Vmax/Km [1]: 50 pmol/microM
8 | CC1=C(C/C=C(\C)CC/C=C(\C)CO)C(=O)c2ccccc2C1=O | Dose-dependent effect | 
9 | CC1=C(C/C=C(\C)CC/C=C(\C)CC/C=C(\C)CC/C=C(\C)C=O)C(=O)c2ccccc2C1=O | Dose-dependent effect | 
10 | Vitamin K-dependent gamma-carboxylase (Homo sapiens), P38435 (protein) MAVSAGSARTSPSSDKVQKDKAELISGPRQDSRIGKLLGFEWTDLSSWRRLVTLLNRPTDPASLAVFRFLFGFLMVLDIPQERGLSSLDRKYLDGLDVCRFPLLDALRPLPLDWMYLVYTIMFLGALGMMLGLCYRISCVLFLLPYWYVFLLDKTSWNNHSYLYGLLAFQLTFMDANHYWSVDGLLNAHRRNAHVPLWNYAVLRGQIFIVYFIAGVKKLDADWVEGYSMEYLSRHWLFSPFKLLLSEELTSLLVVHWGGLLLDLSAGFLLFFDVSRSIGLFFVSYFHCMNSQLFSIGMFSYVMLASSPLFCSPEWPRKLVSYCPRRLQQLLPLKAAPQPSVSCVYKRSRGKSGQKPGLRHQLGAAFTLLYLLEQLFLPYSHFLTQGYNNWTNGLYGYSWDMMVHSRSHQHVKITYRDGRTGELGYLNPGVFTQSRRWKDHADMLKQYATCLSRLLPKYNVTEPQIYFDIWVSINDRFQQRIFDPRVDIVQAAWSPFQRTSWVQPLLMDLSPWRAKLQEIKSSLDNHTEVVFIADFPGLHLENFVSEDLGNTSIQLLQGEVTVELVAEQKNQTLREGEKMQLPAGEYHKVYTTSPSPSCYMYVYVNTTELALEQDLAYLQELKEKVENGSETGPLPPELQPLLEGEVKGGPEPTPLVQTFLRRQQRLQEIERRRNTPFHERFFRFLLRKLYVFRRSFLMTCISLRNLILGRPSLEQLAQEVTYANLRPFEAVGELNPSNTDSSHSNPPESNPDPVHSEF |  | Km [2]: 13.3 µM; Km [3]: 2 µM; Vmax [4]: 126 pmol; Vmax [5]: 99.9 pmol
